A selection: hits, their analogues and other compounds. The true share with any hit is near 3.5%.
MrgX1 antag = antagonists of human MrgX1 receptor; MRGX1-HEK293 calcium flux, Fluo-4, BAM8-22 antagonism; stronger effect = lower value; B-score at 10 µM; actives 1.3% (n = 310,000); AID 588676; Q96LB2;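 active means calcium-response B-score plate-corrected more than 3 library SD below zero, starting fluorescence within 5 deviations, no agonist response on first addition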;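 further: peak minus trough fluorescence over baseline after final BAM8-22 challenge near maximal dose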
Target sequence (Q96LB2 whole entry, looked up): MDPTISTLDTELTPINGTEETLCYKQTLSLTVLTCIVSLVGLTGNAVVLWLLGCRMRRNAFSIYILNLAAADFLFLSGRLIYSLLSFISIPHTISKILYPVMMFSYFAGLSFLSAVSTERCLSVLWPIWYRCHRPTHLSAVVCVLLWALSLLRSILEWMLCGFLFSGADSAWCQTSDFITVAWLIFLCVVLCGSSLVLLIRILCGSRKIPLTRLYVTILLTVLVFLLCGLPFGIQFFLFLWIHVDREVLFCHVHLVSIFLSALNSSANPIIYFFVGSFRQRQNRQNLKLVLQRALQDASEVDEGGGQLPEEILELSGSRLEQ
MrgX1 agonist = human MrgX1 receptor agonism, primary screen; B-score at 10 µM; MrgX1-HEK293 cells, Fluo-4 calcium fluorescence, agonist mode; stronger effect = higher value; actives 0.44% (n = 310,000);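 active means calcium response B-score plate-corrected fluorescence ratio at least 3 library SD, with starting fluorescence B-score inside 5 SD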
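Test system: HEK293 cells stably expressing human MrgX1 receptor; amount: 15,000 cells per well; doses: compound delivered in addition one of three; times: overnight plating before 1 h dye loading; detection: Fluo-4 NW calcium-flux fluorescence, kinetic read; read-out basis: B-scored fluorescence response ratio; controls: positive and negative controls per plate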
RGS4 inh = inhibitors of human RGS4; P49798; HEK293 M3R/RGS4 inducible, Fluo-4 calcium flux; stronger effect = higher value; triggered by carbachol at its EC20; B-score at 10 µM; actives 0.45% (n = 310,000);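 active means B-score, a plate-corrected calcium signal, over three deviations above library mean, with baseline fluorescence within five deviations of library mean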;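 further: RGS4 expression induced by doxycycline in cells with stable M3 receptor; B-score is computed from the integrated fluorescence ratio over baseline after carbachol; higher B-score means a larger calcium signal and so more RGS4 inhibition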
Target sequence (P49798 whole entry, looked up): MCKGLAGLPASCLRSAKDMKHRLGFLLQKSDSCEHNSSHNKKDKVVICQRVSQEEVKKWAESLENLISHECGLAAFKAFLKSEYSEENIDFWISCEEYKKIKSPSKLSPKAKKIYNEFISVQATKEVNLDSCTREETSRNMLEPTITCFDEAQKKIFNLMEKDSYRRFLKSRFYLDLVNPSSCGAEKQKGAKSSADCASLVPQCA
RGS4 pot = potentiators or activators of RGS4. B-score at 10 µM. actives 0.92% (n = 310,000). AID 463111. HEK293 M3R/inducible RGS4, carbachol calcium flux Fluo4; stronger effect = lower value;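 active means B-score of the integrated calcium signal more than 4 SD below the library mean, with starting fluorescence not abnormally high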;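 further: negative B-score means reduced calcium response which marks RGS4 activation or potentiation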
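Material: Inducible-RGS4 HEK293 cells carrying M3 receptor; also added: carbachol at ECmax as muscarinic agonist stimulus; incubation: compound preincubation 20 min at room temperature before agonist; signal: Fluo4-AM (2 µM) calcium-flux fluorescence, kinetic read; measure: integrated calcium ratio converted to B score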
MrgX1 allo act = allosterically activates human MrgX1 receptor signaling; MrgX1-HEK293, Fluo-4 calcium flux, FDSS; stronger effect = higher value; B-score at 10 µM; actives 0.63% (n = 310,000); AID 588675;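 active means plate-corrected calcium response at least 3 library SD above typical, normal starting fluorescence, not activating the receptor alone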;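 further: compound read alongside a low EC10 to EC30 dose of BAM8-22 agonist; peak minus trough fluorescence over baseline measured at the second addition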
* hit, by the source's call.

What do the screens show for `CCCCC(=O)NCc1ccc(Cl)cc1`?
MrgX1 antag: inactive; MrgX1 agonist: inactive; RGS4 inh: inactive; RGS4 pot: inactive; MrgX1 allo act: inactive

Results for CCCCc1ccc(N=N/C(C(=O)Nc2ccccc2OC)=C(/C)O)cc1 ?
MrgX1 antag: -9.1*; MrgX1 agonist: inactive; RGS4 inh: inactive; RGS4 pot: inactive; MrgX1 allo act: inactive

Results for CC(=N)c1c(O)c2ccccc2oc1=O ?
MrgX1 antag: inactive; MrgX1 agonist: inactive; RGS4 inh: inactive; RGS4 pot: inactive; MrgX1 allo act: inactive

What do the screens show for `CC(Oc1ccccc1Cl)C(=O)Nc1ccc(S(=O)(=O)N2CCCC2)cc1` (stereo not given)?
MrgX1 antag: inactive; MrgX1 agonist: inactive; RGS4 inh: inactive; RGS4 pot: -7.2*; MrgX1 allo act: inactive

What do the screens show for `COc1ccc(/C=N/n2nnnc2N)c(OC)c1`?
MrgX1 antag: inactive; MrgX1 agonist: inactive; RGS4 inh: inactive; RGS4 pot: inactive; MrgX1 allo act: inactive

How did Cc1cccn2c(=O)c3cc(C#N)c(=NC(=O)c4ccccc4)n(Cc4ccco4)c3nc12 do in these assays?
MrgX1 antag: -4.9*; MrgX1 agonist: inactive; RGS4 inh: inactive; RGS4 pot: inactive; MrgX1 allo act: inactive

What do the screens show for `COc1cc(/C=C2\SC(=S)N(C(C(=O)O)c3ccccc3)C2=O)ccc1O` (stereo not given)?
MrgX1 antag: inactive; MrgX1 agonist: inactive; RGS4 inh: inactive; RGS4 pot: inactive; MrgX1 allo act: inactive

Results for CCc1ccc(NC(=O)C(=O)NCC2CCCN2S(=O)(=O)c2cccs2)cc1 (stereo not given) ?
MrgX1 antag: inactive; MrgX1 agonist: inactive; RGS4 inh: inactive; RGS4 pot: inactive; MrgX1 allo act: inactive

How did NC(=O)c1nsc(C(=O)N(c2ccccc2)C(C(=O)NC2CCCCC2)c2ccc(O)cc2)c1N (stereo not given) do in these assays?
MrgX1 antag: inactive; MrgX1 agonist: inactive; RGS4 inh: inactive; RGS4 pot: inactive; MrgX1 allo act: inactive

What do the screens show for `N#Cc1ccc(S(=O)(=O)NC2CC2)cc1`?
MrgX1 antag: inactive; MrgX1 agonist: inactive; RGS4 inh: inactive; RGS4 pot: inactive; MrgX1 allo act: inactive

Results for CC1CC=C2C(C#N)=C(N)C(C#N)(C#N)C(c3cccs3)C2C1 (stereo not given) ?
MrgX1 antag: -5.6*; MrgX1 agonist: inactive; RGS4 inh: inactive; RGS4 pot: inactive; MrgX1 allo act: inactive

How did CCOc1ccccc1NC(=O)NNS(=O)(=O)c1cc(OC)ccc1OC do in these assays?
MrgX1 antag: inactive; MrgX1 agonist: inactive; RGS4 inh: inactive; RGS4 pot: inactive; MrgX1 allo act: inactive

What do the screens show for `CC(C)NCC(O)c1ccc(O)c(O)c1` (stereo not given)?
MrgX1 antag: inactive; MrgX1 agonist: 33*; RGS4 inh: inactive; RGS4 pot: inactive; MrgX1 allo act: inactive

Results for O=C1Nc2ccccc2C1=Nc1ccc(F)cc1 ?
MrgX1 antag: inactive; MrgX1 agonist: inactive; RGS4 inh: inactive; RGS4 pot: inactive; MrgX1 allo act: inactive

Results for Cc1ccc(-n2c3nc(=O)[nH]c(=O)c-3cc3cc([N+](=O)[O-])ccc32)cc1 ?
MrgX1 antag: inactive; MrgX1 agonist: 53*; RGS4 inh: inactive; RGS4 pot: inactive; MrgX1 allo act: inactive

Results for CC(C)(C)C(=O)NC(=S)NNC(=O)c1ccc(Cl)cc1Cl ?
MrgX1 antag: inactive; MrgX1 agonist: inactive; RGS4 inh: inactive; RGS4 pot: -7*; MrgX1 allo act: inactive

What do the screens show for `COc1ccccc1N1CCN(S(=O)(=O)CCNC(=O)C2CCCC2)CC1`?
MrgX1 antag: inactive; MrgX1 agonist: inactive; RGS4 inh: inactive; RGS4 pot: inactive; MrgX1 allo act: inactive

Results for CSC1=C(C#N)C(c2ccccc2Cl)C2=C(N1)c1ccccc1C2=O (stereo not given) ?
MrgX1 antag: inactive; MrgX1 agonist: 32*; RGS4 inh: inactive; RGS4 pot: inactive; MrgX1 allo act: inactive

How did COc1ccc(NC(=O)/C=C/C(=O)O)c([N+](=O)[O-])c1 do in these assays?
MrgX1 antag: inactive; MrgX1 agonist: inactive; RGS4 inh: inactive; RGS4 pot: inactive; MrgX1 allo act: 13*

How did C#CCOCCOCCOCCNc1nc(N2CCN(C(=O)CCCCCCCCCCNC(=O)[C@H]([C@@H](C)CC)n3cc(CCCCCN)nn3)CC2)nc(N2CCN(C(=O)CCCCCCCCCCNC(=O)[C@@H]([C@H](C)CC)n3cc(CCCCCN)nn3)CC2)n1 do in these assays?
MrgX1 antag: inactive; MrgX1 agonist: 106*; MrgX1 allo act: inactive

How did COc1ccc(C(=O)Cn2nnc(-c3cccs3)n2)cc1 do in these assays?
MrgX1 antag: inactive; MrgX1 agonist: inactive; RGS4 inh: inactive; RGS4 pot: inactive; MrgX1 allo act: inactive

What do the screens show for `CC(C)(C)c1ccc(C(=O)NNc2cc(Cl)cc(Cl)c2)cc1`?
MrgX1 antag: inactive; MrgX1 agonist: inactive; RGS4 inh: inactive; RGS4 pot: inactive; MrgX1 allo act: inactive

Results for CCOC(=O)C(C)/C(C)=N\Nc1ccc([N+](=O)[O-])cc1[N+](=O)[O-] (stereo not given) ?
MrgX1 antag: inactive; MrgX1 agonist: inactive; RGS4 inh: inactive; RGS4 pot: inactive; MrgX1 allo act: inactive

Results for CN(C)S(=O)(=O)c1ccc(C(=O)Nc2nnc(SCc3cccc(F)c3)s2)cc1 ?
MrgX1 antag: inactive; MrgX1 agonist: inactive; RGS4 inh: inactive; RGS4 pot: inactive; MrgX1 allo act: inactive

Results for O=C(COC(=O)CNS(=O)(=O)/C=C/c1ccccc1)Nc1cccc2ccccc12 ?
MrgX1 antag: inactive; MrgX1 agonist: inactive; RGS4 inh: inactive; RGS4 pot: inactive; MrgX1 allo act: inactive

How did Cc1ccc(-c2nc(=S)c3c(n2CC2CCCO2)CC(C)(C)OC3)cc1 (stereo not given) do in these assays?
MrgX1 antag: inactive; MrgX1 agonist: inactive; RGS4 inh: inactive; RGS4 pot: inactive; MrgX1 allo act: inactive

Results for Cc1ccc(CSc2nc3ccccc3cc2C=O)cc1 ?
MrgX1 antag: inactive; MrgX1 agonist: inactive; RGS4 inh: inactive; RGS4 pot: -8.3*; MrgX1 allo act: inactive

What do the screens show for `O=C(CN1CCC(C(=O)c2ccc3c(c2)OCCO3)CC1)Nc1ccccc1C(F)(F)F`?
MrgX1 antag: inactive; MrgX1 agonist: inactive; RGS4 inh: inactive; RGS4 pot: inactive; MrgX1 allo act: inactive

How did CCCCOP(=O)(c1ccc(N(C)C)cc1)C(Nc1ccccc1)c1ccccc1 (stereo not given) do in these assays?
MrgX1 antag: inactive; MrgX1 agonist: inactive; RGS4 inh: inactive; RGS4 pot: -7.3*; MrgX1 allo act: inactive

How did O=C(c1cnccn1)N1CCN(C/C=C/c2ccccc2)CC1 do in these assays?
MrgX1 antag: inactive; MrgX1 agonist: inactive; RGS4 inh: inactive; RGS4 pot: inactive; MrgX1 allo act: inactive

How did Cc1nn(CCCC(=O)NCc2ccc(F)cc2)c(=O)c2nccn12 do in these assays?
MrgX1 antag: -5.5*; MrgX1 agonist: inactive; RGS4 inh: inactive; RGS4 pot: inactive; MrgX1 allo act: inactive
